Data on 5 compounds can be found in ChEMBL document CHEMBL1157794, “Discovery of N-[(4R)-6-(4-chlorophenyl)-7-(2,4-dichlorophenyl)-2,2-dimethyl-3,4-dihydro-2H-pyrano[2,3-b]pyridin-4-yl]-5-methyl-1H-pyrazole-3-carboxamide (MK-5596) as a novel cannabinoid-1 receptor (CB1R) inverse agonist for the treatment of obesity” (J Med Chem, 2010).

Data set [1] can be described thus: Half life in Sprague-Dawley rat at 1 mg/kg, iv and 2 mg/kg, po. Particulars: in vivo. Type of data set: ADME, organism-based. The procedure, abridged:
(§1)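 Male Sprague-Dawley rats dosed 1 mg/kg iv and 2 mg/kg po; male beagle dogs and rhesus monkeys 0.2 mg/kg iv and 0.4 mg/kg po. Iv vehicle EtOH/PEG400/water 20:50:30 (rat) or 20:40:40 v/v/v (dog, monkey); oral vehicle Imwitor 742/Tween-80 1:1 w/w. Clearance, Vdss, t1/2, Cmax, F and dose-normalized oral AUC derived.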

Data set [2] in a line: Bioavailability in Sprague-Dawley rat at 1 mg/kg, iv and 2 mg/kg, po. Particulars: in vivo. The format is ADME, organism-based. Summed up:
as §1

Data set [3] in a line: Ratio of drug level in brain to plasma in wild type MDR1a-expressing mouse at 1 mg/kg, iv measured after 4 hrs. The format is ADME, organism-based. To be noted: brain and plasma, read-out: BPR. Details: dose 1 mg/kg, route intravenous. Summed up: (§2)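 Single iv dose of 1 mg/kg given to wild-type and P-gp deficient CF-1 mice. Parent levels in plasma and brain determined 4 h postdose. Brain-to-plasma ratio calculated from these levels.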

A short description of data set [4]: Plasma clearance in rhesus monkey at 0.4 mg/kg, po. Type of data set: ADME, organism-based, Macaca mulatta. More on the design: dose 0.4 mg/kg, route oral. The procedure, abridged:
(§3)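 Male Sprague-Dawley rats received 1 mg/kg iv and 2 mg/kg po. Male beagle dogs and rhesus monkeys received 0.2 mg/kg iv and 0.4 mg/kg po. The iv solution was EtOH/PEG400/water, 20:50:30 v/v/v for rats and 20:40:40 v/v/v for dogs and monkeys. The oral solution was Imwitor742/Tween-80 (1:1 w/w) for all species.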

The nature of data set [5]: Drug level in diet-induced obese rat plasma at 0.3 mg/kg, po measured after 18 hrs of last dose on day 13. The format is ADME, organism-based. Details: dose 0.3 mg/kg, route oral. Particulars: read-out: Drug uptake. Summed up: (§4)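 At end of 13-day chronic efficacy study in DIO rats dosed orally at 0.3 mg/kg, plasma and brain drug levels measured 18 h after last dose.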

Data set [6] can be described thus: Drug level in diet-induced obese rat brain at 0.3 mg/kg, po measured after 18 hrs of last dose on day 13. Type of data set: ADME, organism-based. More on the design: dose 0.3 mg/kg, route oral. To be noted: read-out: Drug uptake. Summed up: as §4
Data set [7] is described as follows: Ratio of drug level in brain to plasma in diet-induced obese rat at 0.3 mg/kg, po measured after 18 hrs of last dose on day 13. Type of data set: ADME, organism-based. More on the design: dose 0.3 mg/kg, route oral. Particulars: brain and plasma, read-out: BPR. Summed up: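 DIO rats dosed daily for 13 days at 0.3 mg/kg in the chronic efficacy study. Plasma and brain levels determined 18 h after the last dose. Brain/plasma exposure ratio calculated.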

The nature of data set [8]: Drug level in diet-induced obese rat plasma at 0.3 mg/kg, po measured after 24 hrs of last dose on day 13. Type of data set: ADME, organism-based. Details: dose 0.3 mg/kg, route oral. To be noted: read-out: Drug uptake. Summed up:
(§5)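 Separate parallel 13-day pharmacokinetic study in DIO rats at 0.3 mg/kg; plasma and brain levels determined 24 h after last dose.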

Data set [9] is described as follows: Drug level in diet-induced obese rat brain at 0.3 mg/kg, po measured after 24 hrs of last dose on day 13. More on the design: dose 0.3 mg/kg, route oral. To be noted: read-out: Drug uptake. Type of data set: ADME, organism-based. The procedure, abridged: as §5
Data set [10] can be described thus: Ratio of drug level in brain to plasma in diet-induced obese rat at 0.3 mg/kg, po measured after 24 hrs of last dose on day 13. The format is ADME, organism-based. Details: dose 0.3 mg/kg, route oral. To be noted: brain and plasma, read-out: BPR. The procedure, abridged: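 Separate 13-day parallel pharmacokinetic study in DIO rats at 0.3 mg/kg. Plasma and brain exposures determined 24 h after the last dose. Brain/plasma ratio calculated.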

Data set [11] in a line: Metabolic stability in bile-duct cannulated rat bile assessed as compound remaining at 2 mg/kg, po up to 72 hrs. Type of data set: ADME, organism-based. Details: dose 2 mg/kg, route oral. Particulars: read-out: Stability. The procedure, abridged:
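[3H]-labelled compound formulated in Imwitor 742/Tween-80 (1:1), given orally at 2 mg/kg to bile duct-cannulated rats; bile, feces and urine collected over 72 h; radioactivity recovery and radioprofiles of parent and metabolites determined.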

Data set [12] is described as follows: Drug level in wild type MDR1a-expressing mouse plasma at 1 mg/kg, iv measured after 4 hrs. The format is ADME, organism-based. More on the design: dose 1 mg/kg, route intravenous. To be noted: read-out: Drug uptake. The procedure, abridged: (§6)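 Single iv 1 mg/kg to wild-type and P-gp deficient CF-1 mice; parent levels in plasma and brain measured 4 h postdose; brain/plasma ratio calculated.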

The nature of data set [13]: Drug level in wild type MDR1a-expressing mouse brain at 1 mg/kg, iv measured after 4 hrs. More on the design: dose 1 mg/kg, route intravenous. The format is ADME, organism-based. Particulars: read-out: Drug uptake. Summed up: as §6
Data set [14] is described as follows: Drug level in P-gp deficient CF1 mouse plasma at 1 mg/kg, iv measured after 4 hrs. Type of data set: ADME, organism-based. Details: dose 1 mg/kg, route intravenous. Particulars: read-out: Drug uptake. Summed up:
as §6

Data set [15] in a line: Drug level in P-gp deficient CF1 mouse brain at 1 mg/kg, iv measured after 4 hrs. Particulars: read-out: Drug uptake. Type of data set: ADME, organism-based. More on the design: dose 1 mg/kg, route intravenous. Summed up: as §6
The nature of data set [16]: Ratio of drug level in brain to plasma in P-gp deficient CF1 mouse at 1 mg/kg, iv measured after 4 hrs. Type of data set: ADME, organism-based. More on the design: dose 1 mg/kg, route intravenous. To be noted: brain and plasma, read-out: BPR. The procedure, abridged:
as §2

The nature of data set [17]: Plasma clearance in Sprague-Dawley rat at 1 mg/kg, iv and 2 mg/kg, po. The format is ADME, organism-based. The procedure, abridged:
as §3

Data set [18] in a line: Volume of distribution at steady state in Sprague-Dawley rat at 1 mg/kg, iv and 2 mg/kg, po. The format is ADME, organism-based. To be noted: in vivo, read-out: Vdss. The procedure, abridged:
as §3

For data set [19], the system named is Rattus norvegicus. Nature of the data set: Dose normalized AUC in Sprague-Dawley rat assessed as per mg of plasma protein at 2 mg/kg, po. The format is ADME, organism-based. More on the design: dose 2 mg/kg, route oral. To be noted: in vivo.
Data set [20] can be described thus: Cmax in Sprague-Dawley rat at 1 mg/kg, iv and 2 mg/kg, po. The format is ADME, organism-based. Particulars: in vivo. The procedure, abridged:
as §1

Data set [21] can be described thus: Plasma clearance in Beagle dog at 0.2 mg/kg, iv. More on the design: dose 0.2 mg/kg, route intravenous. Type of data set: ADME, organism-based, Canis lupus familiaris. The procedure, abridged:
as §3

Data set [22] in a line: Volume of distribution at steady state in Beagle dog at 0.2 mg/kg, iv. The format is ADME, organism-based, Canis lupus familiaris. Details: dose 0.2 mg/kg, route intravenous. To be noted: in vivo, read-out: Vdss. The procedure, abridged:
as §3

A short description of data set [23]: Half life in Beagle dog at 0.2 mg/kg, iv. To be noted: in vivo. More on the design: dose 0.2 mg/kg, route intravenous. Type of data set: ADME, organism-based, Canis lupus familiaris. The procedure, abridged: as §1
Data set [24] can be described thus: Bioavailability in Beagle dog at 0.2 mg/kg, iv. The format is ADME, organism-based, Canis lupus familiaris. Particulars: in vivo. Summed up: as §1
The subject of data set [25] is Rhesus monkey. Nature of the data set: Volume of distribution at steady state in rhesus monkey at 0.4 mg/kg, po. Type of data set: ADME, organism-based, Macaca mulatta. Details: dose 0.4 mg/kg, route oral. To be noted: in vivo. The procedure, abridged: as §3
Data set [26] is described as follows: Half life in rhesus monkey at 0.4 mg/kg, po. Type of data set: ADME, organism-based, Macaca mulatta. More on the design: dose 0.4 mg/kg, route oral. To be noted: in vivo. Summed up: as §1
Data set [27] can be described thus: Cmax in rhesus monkey at 0.4 mg/kg, po. The format is ADME, organism-based, Macaca mulatta. More on the design: dose 0.4 mg/kg, route oral. Particulars: in vivo. Summed up:
as §1

A short description of data set [28]: Oral bioavailability in rhesus monkey at 0.4 mg/kg. Type of data set: ADME, organism-based, Macaca mulatta. Particulars: in vivo. The procedure, abridged: as §3
For data set [29], the system named is Rhesus monkey. Kind of data set: Dose normalized AUC in rhesus monkey at 0.4 mg/kg, po. Type of data set: ADME, organism-based, Macaca mulatta. To be noted: in vivo. More on the design: dose 0.4 mg/kg, route oral. The procedure, abridged: as §1
Data set [30] in a line: Plasma concentration in dog at 1 mg/kg, iv administered for 30 mins. Type of data set: ADME, organism-based, Canis lupus familiaris. Details: dose 1 mg/kg, route intravenous. The procedure, abridged: (§7)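 Anesthetized dogs given iv infusions, each spread evenly over 30 min, at rising cumulative doses of 1, 3 and 10 mg/kg. Peak plasma levels were measured during each dose. Arterial pressure, heart rate and ECG intervals (PR, QRS, QTc) were monitored against vehicle-treated dogs.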

Data set [31] in a line: Plasma concentration in dog at 3 mg/kg, iv administered for 30 mins. The format is ADME, organism-based, Canis lupus familiaris. Details: dose 3 mg/kg, route intravenous. The procedure, abridged: as §7
Data set [32] can be described thus: Plasma concentration in dog at 10 mg/kg, iv administered for 30 mins. Type of data set: ADME, organism-based, Canis lupus familiaris. More on the design: dose 10 mg/kg, route intravenous. Summed up:
as §7

Data set [33] is described as follows: Cmax in Beagle dog at 0.4 mg/kg, po. Particulars: in vivo.
Data set [34] relates to Canis familiaris. Nature of the data set: Dose normalized AUC in Beagle dog at 0.4 mg/kg, po. Particulars: in vivo.

The term half-life denotes the time needed for the level to fall by half in the phase considered. What is called bioavailability is the share of a dose that reaches the circulation, judged against a reference dose that is usually intravenous. Take `CC1(C)C[C@@H](NC(=O)c2ccccc2O)c2cc(-c3ccc(Cl)cc3)c(-c3ccc(Cl)cc3Cl)nc2O1`: in data set [1], the half-life is 1.9 h. The compound further displayed a bioavailability in data set [2] of 1%.
Take `CC1(C)C[C@@H](NC(=O)c2ccccc2N)c2cc(-c3ccc(Cl)cc3)c(-c3ccc(Cl)cc3Cl)nc2O1`: in data set [1], the half-life was 7.4 h. Moreover, the bioavailability in data set [2] was 5%.
What is called CL/F is clearance divided by bioavailability, as obtained after extravascular dosing. In general, Cmax refers to the highest concentration seen after dosing. `Cc1cc(C(=O)N[C@@H]2CC(C)(C)Oc3nc(-c4ccc(Cl)cc4Cl)c(-c4ccc(Cl)cc4)cc32)n[nH]1`: the Kp at 4 h came out at 0.66 in [3] and 4.66 in data set [16]. Further, the CL/F in [4] worked out at 2.3 mL/min/kg. Besides, the figures for the concentration at 18 h in [5] and in [6] were 180 nM and 110 nM, respectively. Further, the Kp at 18 h in data set [7] amounted to 0.63. For the same compound, the results for the concentration at 24 h in [8] and in data set [9] were 135 nM and 74 nM, respectively. Also, the Kp at 24 h in data set [10] was 0.55. Moreover, the remaining at 72 h in data set [11] turned out to be 30%. Moreover, the concentration at 4 h in data set [12] came to 410 nM; in data set [13], 270 nM; in data set [14], 300 nM; in data set [15] it was 1400 nM. Also, the clearance in data set [17] worked out at 4.5 mL/min/kg; in data set [21] it was 1.1 mL/min/kg. Besides, the results for the Vd in data set [18] and in data set [22] were 3 L/kg and 5.7 L/kg, respectively. Further, the half-life is 8.5 h in [1], 60 h in [23] and 15 h in data set [26]. The bioavailability in [2] stood at 91%; in [24], 65%; in data set [28], 46%. In addition, the AUC in data set [19] stood at 11 µM·kg·h/mg; in [29], 6.1 µM·kg·h/mg; in data set [34], 18 µM·kg·h/mg. Moreover, the Cmax amounted to 1030 nM in data set [20], 90 nM in data set [27] and 150 nM in [33]. The compound further came in with a Vdss in data set [25] of 2.4 L/kg. The concentration at 0.5 h in [30] stood at 1630 nM; in [31] it was 3260 nM; in data set [32], 6960 nM.
For `CC1(C)CC(NC(=O)CC(O)C(F)(F)F)c2cc(-c3ccc(Cl)cc3)c(-c3ccc(Cl)cc3Cl)nc2O1` (racemic) [N-[6-(4-CHLOROPHENYL)-7-(2,4-DICHLOROPHENYL)-2,2-DIMETHYL-3,4-DIHYDRO-2H-PYRANO[2,3-B]PYRIDINE-4-YL]-4,4,4-TRIFLUORO-3-HYDROXYBUTANAMIDE (DIASTEREOMERIC MIX)], the half-life in data set [1] is 8.2 h. In data set [2], this compound came in with a bioavailability of 41%.
For `CC(O)C(=O)NC1CC(C)(C)Oc2nc(-c3ccc(Cl)cc3Cl)c(-c3ccc(Cl)cc3)cc21` (single isomer, unassigned), in that order: 7.9 h and 100%.
